# Ecoli tolC: growth inhibitors of E. coli BW25113 tolC mutant. OD615. growth inhibition, % at 10 µM (by protocol). 2.2% of 65,000 active. AID 573;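 active means growth inhibition at or above a cutoff equal to the mean over every tested compound plus 3 SD, cut at about 60% in these data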;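 further: growth measured after 20 h incubation at 37 °C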
#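 signal = optical density read at 615 nm | test system = E. coli ΔtolC::kan strain BW25113 | timing = 20 h compound exposure of bacteria at 37 °C | buffer or medium = LB medium plus 50 µg/mL kanamycin | compound dosing = 10 µM final, single dose | evaluation = % inhibition of E. coli growth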
# Lung fibro prol: blocks proliferation of human lung fibroblasts | LL 47 human lung fibroblast viability, ATP luminescence; stronger effect = lower value | viability, % at 10 µM | 1.1% of 85,000 active;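 active means viability at or below 50% in the single dose screen; inactive means viability above 50%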;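 further: compound exposure lasted 72 h before the ATP readout; 100% = median luminescence of untreated cell-only wells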
#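 test system = LL 47 human lung fibroblasts | amount = 1,150 fibroblasts seeded per well | medium = 15% FBS in IMEM | times = overnight cell rest, 72 h compound treatment at 37 °C | measured by = CellTiter-Glo luminescence measuring cellular ATP | read-out = viability percentage against median untreated-cell control | benchmarks = cell-only wells, no compound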
# E coli WT exp: E. coli BW25113 growth inhibition, expanded screen; OD600 absorbance; AID 710; growth inhibition, % at 100 µM; 0.15% of 98,000 active;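 active means growth inhibition above about 50% at one test dose, limit read from the data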;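 further: growth measured after 20 h incubation at 37 °C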
# Jurkat viability: reduces viability or proliferation of Jurkat cells; inhibition, % at 4 µM; AID 463; Jurkat E6.1 viability, ATP luminescence, 48 h; 1.2% of 56,000 active;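 active means inhibition above the mean inhibition of all tested compounds plus 3 SD, cut at about 28% in these data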
# H69AR growth 86K: blocks growth of human H69AR lung tumor cells; AID 598; viability, % at 10 µM; H69AR lung tumor viability, ATP luminescence, 72 h; stronger effect = lower value; 6% of 85,000 active;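 active means viability at or below 40%; inactive means viability above 40%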;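 further: multidrug resistant small cell line overexpressing MRP-1 efflux transporter; 100% = mean luminescence of untreated control wells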
# HUVEC inhibit: inhibitors of human endothelial cell proliferation. HUVEC proliferation, CellTiter-Glo luminescence, 72 h; stronger effect = lower value. viability, % at 10 µM (by protocol). 1.1% of 86,000 active. AID 648;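 active means viability at or below 30%; inactive means viability above 30%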;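 further: 100% = median luminescence of DMSO-only cell control wells on each plate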
# * marks the source's active call; other numbers are inactive results; x = no result given. Hits are enriched below; roughly 6.4% of the tested compounds scored in any of these assays.
SMILES,Ecoli tolC,Lung fibro prol,E coli WT exp,Jurkat viability,H69AR growth 86K,HUVEC inhibit
CCCCNC(=O)Nc1nnc(-c2ccc(OCC)cc2)o1,x,97,-4,x,45,90
COc1ccc(CCC(=O)N2CCN(C3CCCCC3)CC2)cc1,-9,17*,6,-1,91,95
Clc1ccsc1-c1csc(-c2cccnc2)n1,x,75,0,x,17*,38
N#Cc1nc(-c2ccc(OCc3ccccc3Cl)cc2)oc1NCCCn1ccnc1,100*,62,11,0,94,2.6*
CC(C)c1nnc(NC(=O)c2c(O)c3cccc4c3n(c2=O)CCC4)s1,100*,67,-2,15,34*,109
CCOC(=O)C1=C(N)n2c(s/c(=C\c3ccco3)c2=O)=C(C(=O)OCC)C1c1ccco1 (centres undefined),-15,29*,-9,61*,27*,29*
CCCCc1ccc(Nc2nc(CCC)cc(=O)[nH]2)cc1,100*,75,2,3,58,2.5*
CCOC(=O)CNC(=O)CSc1nnnn1-c1ccc(C)c(C)c1,-1,97,3,-3,104,88
N#Cc1c(SCC(=O)Nc2nccs2)nc2c(c1-c1ccco1)CCCC2,-5,98,1,-1,23*,98
O=C(NC1CC1)C1CCCN1S(=O)(=O)c1ccc2ccccc2c1 (centres undefined),5,95,-4,10,18*,78
CCN(CC)S(=O)(=O)c1ccc(-c2nnc(SCC(=O)Nc3ccc4c(c3)OCO4)o2)cc1,-10,96,7,4,32*,64
N#Cc1nc(COc2ccccc2)oc1NCCCn1ccnc1,2,107,4,6,98,87
Cc1ccc(C)c(Cn2nnc3c(=O)[nH]c(C4CCN(C(=O)c5cccs5)CC4)nc32)c1,64*,93,2,x,61,83
CS(=O)(=O)N(Cc1ccc(F)cc1)Cc1nc2ccccc2c(=O)[nH]1,-17,96,-2,-1,86,94
CNc1nc(-c2ccccc2)nnc1C(F)(F)F,x,x,-3,x,x,x
CCC(C)(C)NC(=O)CN(C(=O)CNS(=O)(=O)c1ccccc1)c1ccccc1,-7,103,3,3,95,93
CCOC(=O)N1CCN(C(=O)CN(Cc2ccc(Cl)cc2)S(=O)(=O)c2ccc(C)cc2)CC1,x,103,-13,x,47,94
COc1ccc(CNC(=O)C2CC(c3ccc(OC)cc3)=NO2)cc1 (centres undefined),-17,90,-5,4,92,75
CCOC(=O)c1oc2ccc(CNC3CCCCC3)c(Cl)c2c1C,x,95,x,x,18*,29*
COc1ccc(C)cc1NC(=O)NC1CCN(Cc2ccccc2)CC1,-6,94,-3,9,91,71
Cc1cccc(Nc2ncc3c(n2)CC(c2ccco2)CC3=O)c1 (centres undefined),-3,102,-4,3,30*,92
C[C@@H]1C[C@H](Nc2ccccc2)c2ccccc2N1C(=O)c1cccnc1,17,94,4,x,20*,89
COc1cc2nc(N3CCN(C(=O)c4ccco4)CC3)nc(N)c2cc1OC,-21,22*,x,x,10*,87
O=c1c2ccccc2n(Cc2ccc(Cl)cc2)c(=O)n1Cc1ccco1,12,89,-7,-4,70,63
O=C(O)CSc1nnc(Cc2ccccc2)n1-c1ccccc1,-11,105,3,-6,105,113
SMILES,Ecoli tolC,Lung fibro prol,E coli WT exp,Jurkat viability,H69AR growth 86K,HUVEC inhibit
Cc1cccc2cc(C#N)c(NCCCn3ccnc3)nc12,54,98,16,-4,90,79
Cc1ccc(N=C2N=C(N)c3ccccc32)cc1C,x,82,x,x,42,65
CCOC(=O)c1sc(NC(=O)CSc2nc(C)cc(C)n2)c(C#N)c1C,x,90,-4,x,94,94
O=c1c2c(nc3c(-c4cccc5ccccc45)c[nH]n13)CCC2,65*,96,-2,0,74,70
O=c1[nH]nc(Cc2ccc(-c3ccc(Cl)cc3)o2)c2ccccc12,x,x,-9,x,x,x
Cc1cc(C(=O)CSc2nnc(NCc3ccccc3)s2)c(C)n1C,36,63,-18,34*,32*,66
CON(c1nc(Cl)nc(N(C)C)n1)S(=O)(=O)c1ccccc1Cl,x,91,-1,x,22*,90

# High-throughput results from PubChem.
